# Source: PubChem BioAssay
# An excerpt weighted towards active compounds, which were near 3.3% of everything screened.
# 5HT1E ag – activates the human 5-HT1E serotonin receptor. P28566. CHO 5-HT1E Ga15 NFAT-bla reporter, FRET; 0% DMSO wells, 100% control agonist wells. activation, % at 6 µM. 65,000 tested, 0.69% active. AID 574;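 active means activation above a set limit, the screen-wide mean activation plus 3 SD, cut at about 8.5% in these data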;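 further: 100% = positive control agonist at 1 µM giving full maximal response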
# Target sequence (P28566 whole entry, looked up): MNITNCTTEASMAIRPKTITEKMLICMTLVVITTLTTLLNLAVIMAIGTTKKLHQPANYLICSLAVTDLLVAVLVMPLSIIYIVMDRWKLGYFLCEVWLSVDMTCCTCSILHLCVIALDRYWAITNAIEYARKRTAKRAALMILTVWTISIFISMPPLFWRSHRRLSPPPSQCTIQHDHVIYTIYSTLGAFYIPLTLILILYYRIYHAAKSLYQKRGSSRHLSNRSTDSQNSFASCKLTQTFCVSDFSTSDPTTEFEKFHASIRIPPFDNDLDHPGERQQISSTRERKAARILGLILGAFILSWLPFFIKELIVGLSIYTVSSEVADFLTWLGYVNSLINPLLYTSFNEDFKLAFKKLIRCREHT
# HEK293 NFkB inh – inhibitors of the PMA/ionomycin-induced NF-kB reporter in HEK293 cells | inhibition, % at 3 µM | 62,000 tested, 0.21% active | HEK-293 NF-kB luciferase reporter, luminescence | AID 465;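 active means inhibition above the mean of all tested compounds plus 3 SD, cut at about 40% in these data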;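 further: 0% = stimulated DMSO wells and 100% = 10 µM reference inhibitor 5653914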
#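 Signal: luciferase luminescence; Material: HEK-293 cells with stable firefly luciferase reporter driven by four HIV NF-kB elements; Probe or stimulus: PMA with ionomycin; Replication: tested once; Times: 1 h compound pretreatment, then 16 h stimulation at 37 °C, 5% CO2; Benchmarks: DMSO and 10 µM reference inhibitor; Evaluation: per-plate % inhibition versus controls.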
# 5HT1a ag – activates the human 5-HT1a serotonin receptor; P08908; CHO 5-HT1a Ga15 NFAT-bla reporter, FRET ratio; 0% basal, 100% maximal reference agonist; activation, % at 10 µM; 65,000 tested, 0.56% active; AID 567;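 active means activation above the screen-wide mean activation plus 3 SD, cut at about 19% in these data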;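 further: 0% = DMSO wells and 100% = 5-CT at EC100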
# 5HT1a antag – antagonists of human 5-HT1a serotonin receptor; CHO 5-HT1a Ga15 NFAT-bla reporter, antagonist mode; inhibition, % at 10 µM; 62,000 tested, 0.68% active; AID 612;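 active means inhibition above the mean of all tested compounds plus 3 SD, cut at about 43% in these data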;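 further: receptor stimulated by 5-CT agonist at 100 nM near EC80; beta-lactamase reporter measured by ratiometric fluorescence of a cleavable substrate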
# 5HT1E antag – blocks the human 5-HT1E serotonin receptor; P28566; CHO 5-HT1E Ga15 NFAT-bla reporter, FRET, antagonist; 65,000 tested, 0.99% active; inhibition, % at 6 µM;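 active means inhibition above a set limit, the mean inhibition across every tested compound plus 3 SD, cut at about 29% in these data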;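 further: signal is the 460 over 535 nm emission ratio of beta-lactamase substrate; 0% = agonist plus DMSO wells and 100% = wells without agonist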
# Jurkat tox 60K – reduces viability or proliferation of Jurkat cells; Jurkat E6.1 viability, ATP luminescence, 48 h; inhibition, % at 4 µM; 56,000 tested, 1.2% active; AID 463;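 active means inhibition above the mean inhibition of all tested compounds plus 3 SD, cut at about 28% in these data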
# * hit, by the source's call; . = no result given.
SMILES,5HT1E ag,HEK293 NFkB inh,5HT1a ag,5HT1a antag,5HT1E antag,Jurkat tox 60K
COc1ccccc1N1CC(O)=C(c2nc3ccccc3c(=O)[nH]2)C1=N,0.1,21.2,0.5,8.0,-3.1,-6.3
Cc1ccc(S(=O)(=O)N2CCN(S(=O)(=O)N3CCCCC3)CC2)cc1,0.4,9.4,3.7,-9.1,-8.3,-7.2
NC(=O)CSc1nnc(COc2ccccc2)n1C1CCCCC1,0.0,3.0,-1.6,-5.1,3.6,-9.4
CCOC(=O)C1CCN(Cc2ccc(O)c3ncccc23)CC1,-0.7,8.6,-3.0,7.8,25.9,43.2*
CNc1nc(C)c(C(=O)OCC(=O)OC)s1,-0.5,10.2,-1.1,4.8,5.8,2.3
N#CCCS(=O)(=O)c1nnnn1-c1ccccc1,-1.4,33.5,0.5,86.7*,79.4*,5.4
CCCCCCNC(=O)c1c(N)n(/N=C/c2ccco2)c2nc3ccccc3nc12,3.4,7.7,30.8*,-7.6,1.8,-4.9
CC(=O)Oc1ccc(N2C(=O)C3C(C2=O)C2(C)C=CC3(C)O2)cc1 (stereo not drawn),-0.5,2.0,-6.4,84.7*,63.8*,19.7
O=C(Nc1cccc2c1CCCC2)c1ccc(Br)o1,0.1,7.5,-1.1,-1.8,1.9,-1.7
COCCn1c(C2CCCCC2)nc2sc3ccccc3c(=O)c2c1=O,0.2,10.6,-2.4,8.0,-6.2,-7.8
CC(CCc1ccco1)NC(=O)CSc1cc(=O)n(C)c2ccccc12 (stereo not drawn),0.5,17.9,-1.3,-1.6,-4.1,5.8
CCn1cc(C(C)NC(=O)COc2ccc(Cl)cc2C)c(C)n1 (stereo not drawn),-1.4,13.1,-2.0,-1.4,0.3,7.0
Cc1ccc(-c2nnc3c4ccccc4c(C)nn23)cc1S(=O)(=O)N1CCN(C)CC1,0.8,7.9,2.6,-6.5,13.4,-4.1
Cc1ccc(N=c2oc3cc(O)ccc3cc2C(N)=O)cc1,21.6*,14.0,71.3*,-167.8,-9.4,10.2
O=c1c(=O)n(O)c2ccccc2n1O,-0.3,19.9,-3.1,11.7,-3.6,-4.0
c1ccc(OCCn2cnc3ccccc32)cc1,-0.6,10.5,0.3,-4.1,0.7,-5.8
O=C(Nc1nnc(-c2cccs2)o1)c1cccc(Oc2ccccc2)c1,0.7,6.4,-1.1,-0.5,16.0,9.6
Cc1nnc2n1N=CC=C(C(C)(C)C)S2,1.6,-3.1,-5.0,14.6,-6.6,0.4
Cc1ccc2c(c1)nnn2C1CCN(S(=O)(=O)c2ccc(C(=O)N3C(C)CCCC3C)cc2)CC1 (stereo not drawn),0.8,13.7,3.2,-2.7,11.7,43.4*
CCOC(=O)CSc1nc(-c2cccs2)nc2c1c(=O)n(C)c(=O)n2C,0.3,10.0,-3.6,0.9,3.7,-0.5
COc1cc(S(=O)(=O)N2CCN(c3ccccc3F)CC2)ccc1Cl,-0.3,3.9,20.9*,-4.6,-1.2,-1.4
Cc1ccc(-n2c(SCc3cn4ccsc4n3)nc3ccccc3c2=O)cc1,0.2,16.5,3.2,16.8,43.5*,7.5
CCCn1nc(NC(=O)c2cccs2)c2cc3cc(OC)ccc3nc21,1.9,-5.7,6.3,-15.6,18.1,-5.1
COc1ccccc1C(=O)N1CCN(C(=O)c2ccncc2)CC1,-0.6,-7.0,0.4,5.6,-7.6,3.2
CCNc1ccc(C(=O)OCC)cc1NC(=O)c1cc(S(=O)(=O)N2CCOCC2)ccc1C,0.1,18.2,-0.1,-5.4,4.2,.
SMILES,5HT1E ag,HEK293 NFkB inh,5HT1a ag,5HT1a antag,5HT1E antag,Jurkat tox 60K
CCOC(=O)c1cnc2c(OC)cccc2c1N1CCN(c2ccc(OC)cc2)CC1,2.0,12.3,2.3,7.6,-8.5,-5.8
c1ccc(N2CCN(Cc3ccsc3)CC2)nc1,6.0,13.1,0.0,2.5,-10.3,0.1
CN1CCN2c3ccccc3Cc3ccccc3C2C1 (stereo not drawn),86.5*,.,-0.4,.,4.7,.
Cc1cc(N2CCN(C(=O)OC(C)(C)C)CC2)n2ncnc2n1,-0.4,15.8,-2.9,-3.7,2.6,1.7
COC(=O)c1sc(N)c(C(=O)OC)c1COC(=O)c1c(C)noc1C,-0.2,20.8,1.0,23.1,20.2,93.5*
COc1cccc(N2C(N)=NC(N)=NC2(C)C)c1,0.4,9.5,-4.0,2.9,-5.9,66.4*
COc1ccc(/C=N/n2c(SC)nnc2-c2ccccc2)c(OC)c1OC,2.4,-1.8,-0.4,10.1,15.4,67.6*
CC1CCCCN1Cc1nc2c(c(=O)n(C)c(=O)n2C)n1Cc1cccc2ccccc12 (stereo not drawn),-0.4,11.4,-2.4,-0.7,-2.2,-4.7
Clc1ccc(-c2nc(NCCN3CCOCC3)c3ccccc3n2)cc1,-0.3,16.9,44.5*,-8.6,3.4,5.8
Cc1ccc(-c2nnc(N3CCCCC3)c3ccccc23)cc1S(=O)(=O)N1CCN(C)CC1,-0.9,16.2,3.2,4.4,30.6*,-0.2
CC1(C)COCN1S(=O)(=O)c1ccc(C(=O)Nc2nnc(-c3ccc(Cl)s3)o2)cc1,1.1,38.6,1.0,3.2,7.6,16.6
Cc1cccc(N(C)S(=O)(=O)c2ccc3[nH]c(=O)c(=O)[nH]c3c2)c1,0.9,12.8,-7.0,8.6,3.0,0.4
Cc1ccc(/C=c2/sc3nnc(-c4ccccc4Cl)n3c2=O)o1,0.5,-1.8,0.2,45.5*,-0.4,-0.2
COc1ccc(C(c2c(O)ccc3ccccc23)N2CCOCC2)c(OC)c1 (stereo not drawn),-0.8,-14.4,-6.7,106.7*,16.3,5.9
Cc1nc(NC(C)c2ccccc2)c2oc3ccccc3c2n1 (stereo not drawn),-0.6,4.8,-1.7,1.5,14.7,29.7*
CC(=O)Nc1ccc(CN2CCN(c3cccc(C(F)(F)F)c3)CC2)cc1,22.8*,5.4,9.1,9.5,3.5,-2.3
COc1ccc(CC(C)N2CCN(Cc3ccccc3)CC2)c(OC)c1 (stereo not drawn),-0.8,13.0,-0.7,92.0*,4.8,-0.9
COc1ccccc1C(=O)N1CCN(Cc2ccc3c(c2)OCO3)CC1,8.8*,.,-2.1,.,2.4,.
CCOC(=O)CN(C(=O)CSc1nnc(-c2ccc(OC)c(OC)c2)o1)c1ccc(F)cc1,0.3,2.8,22.2*,-2.1,17.9,6.6
Nn1cc(-c2ccccc2)nc1SCC(=O)NCCN1C(=O)CSC1=O,0.4,3.1,-0.4,1.8,2.6,2.5
N#CC1=C(N)OC2=C(C(=O)CCC2)C1CCc1ccccc1 (stereo not drawn),-0.1,.,-0.7,.,-9.9,.
O=c1c2ccccc2nc(SCc2nc(-c3ccccc3)no2)n1-c1ccc(F)cc1,0.3,20.0,20.4*,12.9,-1.6,1.9
CCOCC(=O)N1CCc2ccccc21,-0.1,-0.2,23.9*,6.5,4.2,-3.3
COc1ccccc1N1CCN(Cc2ccsc2)CC1,20.9*,11.6,40.3*,29.2,-0.1,-7.6
COc1ccc(-c2cc3nc(C)cc(C)n3n2)c(OC)c1,-0.6,-4.5,0.1,-5.0,14.2,0.5
